Reference: ChEMBL document CHEMBL3351653, “One-pot heterogeneous synthesis of Δ(3)-tetrahydrocannabinol analogues and xanthenes showing differential binding to CB(1) and CB(2) receptors” (Eur J Med Chem, 2014)

These molecules were tested against T1, Cannabinoid receptor 2 (Homo sapiens, UniProt P34972) (assay: Displacement of [3H]CP55940 from human cannabinoid CB2 receptor expressed in CHO-K1 cells by liquid scintillation counting).
Type: cell-based

T1 sequence (P34972 whole entry): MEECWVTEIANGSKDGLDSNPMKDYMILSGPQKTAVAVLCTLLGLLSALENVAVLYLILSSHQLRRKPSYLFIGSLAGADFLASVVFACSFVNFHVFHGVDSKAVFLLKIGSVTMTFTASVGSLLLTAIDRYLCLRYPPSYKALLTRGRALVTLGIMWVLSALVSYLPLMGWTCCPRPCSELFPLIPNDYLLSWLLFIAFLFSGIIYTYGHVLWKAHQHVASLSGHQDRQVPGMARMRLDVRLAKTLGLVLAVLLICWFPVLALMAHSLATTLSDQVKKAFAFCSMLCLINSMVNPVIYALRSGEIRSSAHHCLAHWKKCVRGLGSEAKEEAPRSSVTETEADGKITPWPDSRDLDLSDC

How did the Ki turn out when Cc1c(O)ccc2c1OC(C)(C)C1=C2C[C@H](C)CC1 was run?
Its Ki is > 10 µM.

How did the Ki turn out when CCc1cc2c(cc1O)OC1=C(CC[C@@H](C)C1)C2(C)C was run?
Its Ki is 0.51 µM.

Which Ki does the source give for Cc1c(O)ccc2c1OC1=C(CC[C@@H](C)C1)C2(C)C here?
Its Ki is 1 µM.

C[C@@H]1CCC2=C(C1)Oc1cc(O)ccc1C2(C)C was tested. Which Ki did it give?
Its Ki is 4.2 µM.

How did the Ki turn out when CCCCCc1cc(O)c2c(c1)OC1=C(CC[C@@H](C)C1)C2(C)C was run?
The Ki was 0.47 µM.

How did the Ki turn out when Cc1cc(O)c2c(c1)OC(C)(C)C1=C2C[C@H](C)CC1 was run?
The Ki was 0.66 µM.

How did the Ki turn out when C[C@@H]1CCC2=C(C1)c1ccc(O)cc1OC2(C)C was run?
Its Ki is > 10 µM.

CCCCCc1cc(O)c2c(c1)OC1=C(CC[C@H](C)C1)C2(C)C was tested. Which Ki did it give?
Its Ki is 0.18 µM.

How did the Ki turn out when CCc1cc2c(cc1O)OC(C)(C)C1=C2C[C@H](C)CC1 was run?
Its Ki is > 10 µM.

Cc1cc(O)c2c(c1)OC1=C(CC[C@@H](C)C1)C2(C)C was tested. Which Ki did it give?
Its Ki is > 10 µM.

The molecules below were run against Cannabinoid receptor 1 (Homo sapiens, UniProt P21554) (assay: Displacement of [3H]CP55940 from human cannabinoid CB1 receptor expressed in CHO-K1 cells by liquid scintillation counting).
Type: cell-based

Chain of Cannabinoid receptor 1 (P21554 whole entry): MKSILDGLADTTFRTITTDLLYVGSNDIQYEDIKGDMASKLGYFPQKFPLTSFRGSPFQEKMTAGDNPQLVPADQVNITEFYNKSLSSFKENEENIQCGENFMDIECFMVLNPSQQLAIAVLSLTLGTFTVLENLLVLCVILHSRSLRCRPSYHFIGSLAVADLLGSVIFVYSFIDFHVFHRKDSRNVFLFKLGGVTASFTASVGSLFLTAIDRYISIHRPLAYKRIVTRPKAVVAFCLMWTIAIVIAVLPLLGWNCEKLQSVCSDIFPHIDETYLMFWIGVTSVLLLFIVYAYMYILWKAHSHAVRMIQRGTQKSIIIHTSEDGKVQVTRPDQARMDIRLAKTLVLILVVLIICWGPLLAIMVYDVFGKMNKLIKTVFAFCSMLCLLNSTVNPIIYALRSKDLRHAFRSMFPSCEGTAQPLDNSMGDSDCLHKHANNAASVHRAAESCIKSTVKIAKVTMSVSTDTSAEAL

Cc1c(O)ccc2c1OC(C)(C)C1=C2C[C@H](C)CC1 was tested. Which Ki did it give?
Its Ki is > 10 µM.

How did the Ki turn out when CCc1cc2c(cc1O)OC1=C(CC[C@@H](C)C1)C2(C)C was run?
Its Ki is > 10 µM.

Cc1c(O)ccc2c1OC1=C(CC[C@@H](C)C1)C2(C)C was tested. Which Ki did it give?
The Ki was > 10 µM.

How did the Ki turn out when C[C@@H]1CCC2=C(C1)Oc1cc(O)ccc1C2(C)C was run?
Its Ki is > 10 µM.

For CCCCCc1cc(O)c2c(c1)OC1=C(CC[C@@H](C)C1)C2(C)C, which Ki is on record?
The Ki was 1.1 µM.

With Cc1cc(O)c2c(c1)OC(C)(C)C1=C2C[C@H](C)CC1 as the molecule, how does the Ki read?
The Ki was 1 µM.

For C[C@@H]1CCC2=C(C1)c1ccc(O)cc1OC2(C)C, which Ki is on record?
The Ki was > 10 µM.

How did the Ki turn out when CCCCCc1cc(O)c2c(c1)OC1=C(CC[C@H](C)C1)C2(C)C was run?
The Ki was 2.1 µM.

CCc1cc2c(cc1O)OC(C)(C)C1=C2C[C@H](C)CC1 was tested. Which Ki did it give?
Its Ki is > 10 µM.

How did the Ki turn out when Cc1cc(O)c2c(c1)OC1=C(CC[C@@H](C)C1)C2(C)C was run?
The Ki was > 10 µM.

These molecules were tested against T1, Cannabinoid receptor 2 (assay: Partial agonist activity at human cannabinoid CB2 receptor expressed in CHO-K1 cells assessed as [S35]GTPgammaS binding by scintillation counting relative to vehicle treated control).
Type: functional, cell-based
Procedure, shortened: (§1)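 CB2 membranes held on ice with […] and 0.1 nM [35S]-GTPγS in buffer with 0.5% fatty-acid-free BSA. Reaction started by adding compound, vehicle or CP55940. GF/B filtration, washing in ice-cold 50 mM Tris-HCl pH 7.4 with 0.1% BSA, then scintillation counting. Specific binding is signal minus the excess-GTPγS residual. Results given as % of vehicle control. Three independent experiments in triplicate.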

How did the Emax turn out when CCCCCc1cc(O)c2c(c1)OC(C)(C)C1=C2C[C@H](C)CC1 was run?
The Emax was 133%.

Which Emax does the source give for CCCCCc1cc(O)c2c(c1)OC(C)(C)C1=C2C[C@@H](C)CC1 here?
The Emax was 146%.

For CCCCCc1cc(O)c2c(c1)OC1=C(CC[C@@H](C)C1)C2(C)C, which Emax is on record?
Its Emax is 152%.

For CCCCCc1cc(O)c2c(c1)OC1=C(CC[C@H](C)C1)C2(C)C, which Emax is on record?
The Emax was 167%.

These molecules were tested against T1, Cannabinoid receptor 2 (assay: Partial agonist activity at human cannabinoid CB2 receptor expressed in CHO-K1 cells assessed as [S35]GTPgammaS binding by scintillation counting).
Type: functional, cell-based
Procedure, shortened: as §1, with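 “BSA.” for “BSA. Reaction started by adding compound, vehicle or CP55940.”, “residual.” for “residual. Results given as % of vehicle control.”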

CCCCCc1cc(O)c2c(c1)OC1=C(CC[C@@H](C)C1)C2(C)C was tested. Which EC50 did it give?
The EC50 was 0.93 µM.

For CCCCCc1cc(O)c2c(c1)OC1=C(CC[C@H](C)C1)C2(C)C, which EC50 is on record?
Its EC50 is 0.82 µM.
